Laboratory results: ChEMBL document CHEMBL1124329, “Synthesis of novel bifunctional chelators and their use in preparing monoclonal antibody conjugates for tumor targeting” (J Med Chem, 1989)
Values joined by “and” are separate entries in the source; they are usually repeats but may differ in a detail not shown here. Equal entries are not always repeated.

Experiments:
Settings in all cases: in vivo, iv
Mus musculus [1] = experiment: Biodistribution of labeled B72.3-chelator conjugate (DTPA isothiocynates) in Nude mice bearing LS174T tumors, in blood, administered intravenously expressed as % of injected dose of indium-111 per gram of tissue; format: ADME, organism-based
Summary of the method: (§1)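 Female athymic nu/nu mice (BALB/c background) were given 5×10^6 A375 melanoma cells (antigen-negative) s.c. in the left flank, then 14 days later 1.25×10^6 LS174T colorectal cells (antigen-positive) in the right flank. After a further 7–14 days, with tumors at 100–500 mg, mice were randomized and given 2.0 μg indium-111-labeled B72.3 conjugate in saline i.v. by tail vein. At 48 h, tissues were weighed and gamma-counted, and activity was expressed as % of counted injectate per gram.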

Mus musculus [2] = experiment: Biodistribution of labeled B72.3-chelator conjugate(DTPA isothiocynates) in Nude mice bearing LS174T tumor (Ag+), administered intravenously expressed as % of injected dose of indium-111 per gram of tissue; format: ADME, organism-based; summary of the method: as §1
Mus musculus [3] = experiment: Biodistribution of labeled B72.3-chelator conjugate(DTPA isothiocynates) in Nude mice bearing LS174T tumors, in liver, administered intravenously expressed as % of injected dose of indium-111 per gram of tissue; format: ADME, organism-based; summary of the method: as §1
Mus musculus [4] = experiment: Biodistribution of labeled B72.3-chelator conjugate(DTPA isothiocynates) in Nude mice bearing LS174T tumors, in lungs, administered intravenously expressed as % of injected dose of indium-111 per gram of tissue; format: ADME, organism-based, Lung; summary of the method: as §1
Mus musculus [5] = experiment: Biodistribution of labeled B72.3-chelator conjugate(DTPA isothiocynates) in Nude mice bearing LS174T tumors, in spleen, administered intravenously expressed as % of injected dose of indium-111 per gram of tissue; format: ADME, organism-based; summary of the method: as §1
Mus musculus [6] = experiment: Biodistribution of labeled B72.3-chelator conjugate(DTPA isothiocynates) in nude mice bearing LS174T tumors, in kidney, administered intravenously expressed as % of injected dose of indium-111 per gram of tissue; format: ADME, organism-based; summary of the method: as §1
Mus musculus [7] = experiment: Biodistribution of labeled B72.3-chelator conjugate(DTPA amide) in Nude mice bearing LS174T tumors, in spleen, administered intravenously expressed as % of injected dose of indium-111 per gram of tissue; format: ADME, organism-based
Mus musculus [8] = experiment: Biodistribution of labeled B72.3-chelator conjugate(DTPA amide) in nude mice bearing LS174T tumors, in kidney, administered intravenously expressed as % of injected dose of indium-111 per gram of tissue; format: ADME, organism-based
Mus musculus [9] = experiment: Biodistribution of labeled B72.3-chelator conjugate(DTPA amide)s in Nude mice bearing LS174T tumors, in lungs, administered intravenously expressed as % of injected dose of indium-111 per gram of tissue; format: ADME, organism-based, Lung
Mus musculus [10] = experiment: Biodistribution of labeled B72.3-chelator conjugate(DTPA amide) in Nude mice bearing LS174T tumor (Ag-), administered intravenously expressed as % of injected dose of indium-111 per gram of tissue; format: ADME, organism-based
Mus musculus [11] = experiment: Biodistribution of labeled B72.3-chelator conjugate(DTPA amide) in Nude mice bearing LS174T tumors, in blood, administered intravenously expressed as % of injected dose of indium-111 per gram of tissue; format: ADME, organism-based
Mus musculus [12] = experiment: Biodistribution of labeled B72.3-chelator conjugate (DTPA amide) in Nude mice bearing LS174T tumor (Ag+), administered intravenously expressed as % of injected dose of indium-111 per gram of tissue; format: ADME, organism-based
Mus musculus [13] = experiment: Biodistribution of labeled B72.3-chelator conjugate in Nude mice bearing LS174T tumors, in liver, administered intravenously expressed as % of injected dose of indium-111 per gram of tissue
Mus musculus [14] = experiment: Biodistribution of labeled B72.3-chelator conjugate(EDTA isothiocynates) in Nude mice bearing LS174T tumors, in liver, administered intravenously expressed as % of injected dose of indium-111 per gram of tissue; format: ADME, organism-based; summary of the method: as §1
Mus musculus [15] = experiment: Biodistribution of labeled B72.3-chelator conjugate(EDTA isothiocynates) in Nude mice bearing LS174T tumors, in lungs, administered intravenously expressed as % of injected dose of indium-111 per gram of tissue; format: ADME, organism-based, Lung; summary of the method: as §1
Mus musculus [16] = experiment: Biodistribution of labeled B72.3-chelator conjugate(EDTA isothiocynates) in Nude mice bearing LS174T tumors, in spleen, administered intravenously expressed as % of injected dose of indium-111 per gram of tissue; format: ADME, organism-based; summary of the method: as §1
Mus musculus [17] = experiment: Biodistribution of labeled B72.3-chelator conjugate(EDTA isothiocynates) in nude mice bearing LS174T tumors, in kidney, administered intravenously expressed as % of injected dose of indium-111 per gram of tissue; format: ADME, organism-based; summary of the method: as §1
Mus musculus [18] = experiment: Biodistribution of labeled B72.3-chelator conjugatec in Nude mice bearing LS174T tumor (Ag+), administered intravenously expressed as % of injected dose of indium-111 per gram of tissue; format: ADME, organism-based
Mus musculus [19] = experiment: Biodistribution of labeled B72.3-chelator conjugate (EDTA isothiocynates) in Nude mice bearing LS174T tumors, in blood, administered intravenously expressed as % of injected dose of indium-111 per gram of tissue; format: ADME, organism-based; summary of the method: as §1
Mus musculus [20] = experiment: Biodistribution of labeled B72.3-chelator conjugate (DTPA amide) in Nude mice bearing LS174T tumors, in blood, administered intravenously expressed as % of injected dose of indium-111 per gram of tissue; format: ADME, organism-based
Mus musculus [21] = experiment: Biodistribution of labeled B72.3-chelator conjugate(DTPA amide) in Nude mice bearing LS174T tumor (Ag+), administered intravenously expressed as % of injected dose of indium-111 per gram of tissue; format: ADME, organism-based

SMILES	Biodistribution (Mus musculus [7])	Biodistribution (Mus musculus [8])	Biodistribution (Mus musculus [9])	Biodistribution (Mus musculus [10]) [%]	Biodistribution (Mus musculus [11]) [%]	Biodistribution (Mus musculus [12]) [%]	Biodistribution (Mus musculus [13])	also measured
Nc1ccc(CC(CN(CCN(CC(=O)O)CC(=O)O)CC(=O)O)N(CC(=O)O)CC(=O)O)cc1 (stereo not given)								Biodistribution (Mus musculus [1]): 18.37%; Biodistribution (Mus musculus [2]): 25.94%; Biodistribution (Mus musculus [3]): 9.09%; Biodistribution (Mus musculus [4]): 9.94%; Biodistribution (Mus musculus [5]): 5.03%; Biodistribution (Mus musculus [6]): 8.99%
O=C(O)CN(CCN(CC(=O)O)C(Cc1ccc(N=C=S)cc1)C(=O)O)CC(=O)O (stereo not given)	3.9%	5.9%	5.5%	5.2	12.1	21.1	6.1%	
Nc1ccc(CC(CN(CC(=O)O)CC(=O)O)N(CC(=O)O)CC(=O)O)cc1 (stereo not given)								Biodistribution (Mus musculus [14]): 14.26%; Biodistribution (Mus musculus [15]): 9.19%; Biodistribution (Mus musculus [16]): 11.68%; Biodistribution (Mus musculus [17]): 16.91%; Biodistribution (Mus musculus [18]): 20.82%; Biodistribution (Mus musculus [19]): 19.82%
O=C(O)CN(CCN(CC(=O)O)CC(=O)O)CCN(CC(=O)O)C(Cc1ccc(N=C=S)cc1)C(=O)O (stereo not given)	4%	2.3%	4.1%	4.1	8.9	19.5	6.9%	
O=C(O)CN(CCN(CC(=O)O)CC(=O)O)CCN(CC(=O)O)CC(=O)O [PENTETIC ACID]	9.14% and 12.12%	17.14% and 12.64%	6.3% and 6.15%	6.23	10.67	18.97	17.2% and 19.39%	Biodistribution (Mus musculus [20]): 11.23%; Biodistribution (Mus musculus [21]): 42.22%
